Reference: paper PMC2773291 (Journal of medicinal chemistry, 2009)
Peptide text beside a SMILES is read from it. * marks the point of attachment. Pyropheophorbide(a) = C=Cc1c(C)c2cc3nc(c4c5[nH]c(cc6nc(cc1[nH]2)C(C)=C6CC)c(C)c5C(=O)C4)[C@@H](CCC(=O)*)[C@@H]3C; X1 = CCN(CC)c1ccc2nc3ccc(N=Nc4ccc(N(C)CCCC(=O)*)cc4)cc3[n+](-c3ccccc3)c2c1

Legend:
[1] = biological target: dipeptidyl peptidase IV (DPPIV) (Homo sapiens, UniProt P27487); assay: Stability of FAP-PPB toward DPPIV; conditions: FAP-PPB 1 nmol in 1 mL 20mM TRIS pH 7.5, PPB:DPPIV = 228:1, 37 °C
dipeptidyl peptidase IV (DPPIV), sequence (P27487 29-766 limits assumed, species assumed): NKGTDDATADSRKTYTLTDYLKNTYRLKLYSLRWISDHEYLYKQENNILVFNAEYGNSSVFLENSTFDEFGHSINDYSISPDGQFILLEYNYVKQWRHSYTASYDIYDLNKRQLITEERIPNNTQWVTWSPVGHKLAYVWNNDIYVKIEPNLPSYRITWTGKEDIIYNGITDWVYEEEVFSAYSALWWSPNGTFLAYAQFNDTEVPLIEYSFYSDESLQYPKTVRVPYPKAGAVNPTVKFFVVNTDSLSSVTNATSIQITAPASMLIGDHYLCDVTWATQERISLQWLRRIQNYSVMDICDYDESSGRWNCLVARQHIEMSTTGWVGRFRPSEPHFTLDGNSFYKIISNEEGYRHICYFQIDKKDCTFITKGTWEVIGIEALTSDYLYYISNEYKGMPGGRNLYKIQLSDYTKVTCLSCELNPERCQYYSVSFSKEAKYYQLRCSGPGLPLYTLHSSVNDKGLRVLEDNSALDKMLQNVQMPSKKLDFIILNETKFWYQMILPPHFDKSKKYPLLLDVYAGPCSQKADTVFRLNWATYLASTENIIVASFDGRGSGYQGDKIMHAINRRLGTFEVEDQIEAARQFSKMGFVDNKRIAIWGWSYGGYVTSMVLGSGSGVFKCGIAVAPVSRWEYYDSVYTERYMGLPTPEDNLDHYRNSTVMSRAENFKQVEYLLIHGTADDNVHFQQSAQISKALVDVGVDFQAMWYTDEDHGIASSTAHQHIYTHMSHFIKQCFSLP

[2] = tested on: HEK-mFAP and HEK-Vector cells; assay: Flow cytometric studies, HEK-mFAP versus HEK-Vector cells; assay type: cell-based, human; conditions: 6.25 μM
Outline: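 Transfected HEK293 lines (murine FAP or empty vector) seeded at about 7 × 10^5 cells/well for 2 days, then kept overnight in FBS-free DMEM. Probe diluted in this conditioned medium to 6.25 μM and applied 1, 2, 4, 6 or 24 h at 37°C. Cells were centrifuge-washed three times, fixed in 2% paraformaldehyde for 10 min, and read by flow cytometry (ex 633 nm, em 660–690 nm; 10000 cells). Three independent experiments.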

[3] = tested on: HT29 tumor (FAP on stromal fibroblasts); assay: HT29 mouse xenograft in vivo imaging and frozen-section microscopy; design: species or system nude mouse
murine FAP (mFAP) = biological target: T1, murine FAP (mFAP) (Mus musculus, UniProt P97321); assay: Activation of FAP-PPB by murine FAP in buffer; assay type: biochemical
T1 sequence (P97321 26-761 limits assumed): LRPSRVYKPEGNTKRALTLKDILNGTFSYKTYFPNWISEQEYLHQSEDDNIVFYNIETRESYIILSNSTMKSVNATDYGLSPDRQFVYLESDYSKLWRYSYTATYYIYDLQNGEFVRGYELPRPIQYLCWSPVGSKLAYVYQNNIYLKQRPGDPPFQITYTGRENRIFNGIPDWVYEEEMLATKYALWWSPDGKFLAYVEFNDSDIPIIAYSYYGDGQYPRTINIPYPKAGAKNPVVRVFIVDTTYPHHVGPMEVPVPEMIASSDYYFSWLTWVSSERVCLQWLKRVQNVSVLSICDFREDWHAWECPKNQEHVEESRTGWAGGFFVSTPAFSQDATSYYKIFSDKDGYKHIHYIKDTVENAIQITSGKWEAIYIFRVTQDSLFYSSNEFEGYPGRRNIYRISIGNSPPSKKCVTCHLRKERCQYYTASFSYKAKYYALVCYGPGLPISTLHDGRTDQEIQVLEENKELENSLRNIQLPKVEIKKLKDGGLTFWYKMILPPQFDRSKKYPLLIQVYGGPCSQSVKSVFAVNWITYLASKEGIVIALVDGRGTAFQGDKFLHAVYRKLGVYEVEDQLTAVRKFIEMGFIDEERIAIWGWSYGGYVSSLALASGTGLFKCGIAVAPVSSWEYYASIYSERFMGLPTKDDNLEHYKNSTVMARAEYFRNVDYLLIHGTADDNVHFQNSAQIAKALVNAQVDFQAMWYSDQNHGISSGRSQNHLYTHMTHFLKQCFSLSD
Outline: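 In-house expressed, purified murine FAP (2 μg) incubated with probe (1 nmol, predissolved in 2.5 μL DMSO plus 0.5 μL Tween 80, then 1 mL 0.12 M NaCl/0.12 M TRIS, pH 7.37); probe:enzyme about 50:1. Fluorescence followed in real time at 37°C (ex 650 nm, em 675 nm). Cleavage also tracked by HPLC-MS every 30 min until complete.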

tumor site = assay: Tumor accumulation after intravenous tail-vein injection; assay type: in vivo
HEK-mFAP cells = assay: In vitro photocytotoxicity; assay type: cell-based, human; conditions: for photocytotoxicity toward HEK-mFAP cells in the presence of light: FAP-PPB 8 μM, FAP-PP 4 μM, 2D-FAP-PPB 8 μM, 2 J cm^−2, MTT
HEK-mFAP cells (FAP+) [4] = assay: HPLC-MS of culture media after incubation with HEK-mFAP cells; assay type: cell-based, human; conditions: for cleavage in culture media of HEK-mFAP cells (HPLC-MS): media after incubation for the confocal study, 25 μM, 6 h
Outline: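 Probe-containing FAP-expressing HEK293 culture media were collected after incubation and analysed by HPLC-MS for cleaved probe. One set came from flow cytometry (6.25 μM in FBS-free DMEM, up to 24 h, 37°C). The other came from confocal work (25 μM, 6 h, 37°C).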

HEK-mFAP tumor = assay: Mouse xenograft in vivo imaging and ex vivo validation, HEK-mFAP tumor; design: species or system nude mice
Outline: (§1)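 Athymic female nude mice carried 1 × 10^7 FAP-transfected HEK293 cells on the left flank and 1 × 10^7 vector cells on the right, or FAP cells on both flanks. After 3 weeks (tumors 5–10 mm) mice received 4 days of low-fluorescence diet and ketamine/acepromazine anaesthesia. Probe (25 nmol in 30 μL aqueous, 2 μL DMSO, 0.5 μL Tween 80) was injected intratumorally at several sites. Imaging before and at intervals to 24 h used ex 650 nm, em ≥700 nm, 200 ms exposure; signal normalised to exposure time and ROI area.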

HEK-mFAP cells (FAP+) [5] = assay: Confocal microscopic studies, HEK-mFAP cells; assay type: cell-based, human; conditions: 25 μM, 6 h, 37°C, FBS-free medium
Outline: (§2)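 HEK293 stably expressing full-length wild-type murine FAP, grown in DMEM with 10% FBS, 2 mM L-glutamine and G418 200 μg mL−1. Cells seeded at 1.5 × 10^4/well for 2 days, then kept overnight in FBS-free DMEM. Probe was diluted in this conditioned medium to 25 μM and applied 6 h at 37°C, 5% CO2. Cells were fixed in 3% formaldehyde (20 min, dark), DAPI-mounted, and imaged confocally (405 and 633 nm lasers).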

HEK-Vector cells = assay: In vitro photocytotoxicity; assay type: cell-based, human; conditions: for photocytotoxicity toward HEK-Vector cells in the presence of light: FAP-PPB 8 μM, FAP-PP 4 μM, 2D-FAP-PPB 8 μM, 2 J cm^−2, MTT
HEK-Vector tumor = assay: Mouse xenograft in vivo imaging and ex vivo validation, HEK-Vector tumor; design: species or system nude mice
Outline: as §1

mFAP = biological target: T2, mFAP (Mus musculus, UniProt P97321); assay: mFAP activity assay; assay type: biochemical, murine; conditions: 37°C
T2 sequence (P97321 26-761 limits assumed): T1 sequence (P97321 26-761 limits assumed)
Outline: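 Probe at 0.1, 0.3, 0.5, 0.7, 1, 2 and 6 μM (predissolved in 2.5 μL DMSO plus 0.5 μL Tween 80, then 1 mL 0.12 M NaCl/0.12 M TRIS, pH 7.37) was incubated with murine FAP (2 μg) at 37°C. Fluorescence was read continuously (ex 650, em 675 nm). After 1 h, 10 μg enzyme was added and reading continued 2 h. Triplicates were run. Vmax, Km, kcat and kcat/Km came from nonlinear Michaelis-Menten fits of initial rates (10% substrate depleted).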

HEK-Vector cells (FAP−) = assay: Confocal microscopic studies, HEK-Vector cells; assay type: cell-based, human; conditions: 25 μM, 6 h, 37°C, FBS-free medium
Outline: as §2, with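 “carrying empty vector,” for “expressing full-length wild-type murine FAP,”, “hygromycin B” for “G418”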

[6] = Quenching efficiency measurements; assay type: physicochemical; conditions: FAP-PP quenched by free BHQ3 in DMSO; slope of linear Stern-Volmer plot
Outline: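 Unquenched peptide-photosensitizer (1 μM in DMSO) was mixed with varying concentrations of free BHQ3 quencher. Fluorescence was corrected using absorbance at the excitation and emission wavelengths. Data were fitted to F0/F = 1 + KSV[Q], and KSV was taken from the slope of the Stern-Volmer plot.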

[7] = 10 micron frozen sections, 24 h post-injection
[8] = tumor homogenized, DMSO extract, 24 h post-injection of 25 nmol intra-tumor

For `C=Cc1c(C)c2cc3nc(c4c5[nH]c(cc6nc(cc1[nH]2)C(C)=C6CC)c(C)c5C(=O)C4)[C@@H](CCC(=O)N[C@H](C(=O)N[C@@H](CO)C(=O)NCC(=O)N1CCC[C@H]1C(=O)N[C@@H](CC(N)=O)C(=O)N[C@@H](CCC(N)=O)C(=O)N[C@@H](CCC(=O)O)C(=O)N[C@@H](CCC(N)=O)C(=O)N[C@@H](CCCCNC(=O)CCCN(C)c1ccc(N=Nc2ccc4nc5ccc(N(CC)CC)cc5[n+](-c5ccccc5)c4c2)cc1)C(N)=O)[C@@H](C)O)[C@@H]3C` [FAP-PPB, Pyro-TSGPNQEQK(BHQ3)] ({Pyropheophorbide(a)}-TSGPNQEQK(X1)-NH2; C-terminus assumed), the “HPLC analysis after incubation with DPPIV” value ([1]; 2 h, HPLC-MS) was “only a single peak corresponding to the intact FAP-PPB”, the “fluorescence intensity change on incubation with DPPIV” value ([1]; over 2 h) was “No significant increase in fluorescence intensity” and the “dark toxicity (distribution and shape of cells in flow cytometry)” value ([2]; 1 to 24 h, both cell lines, no light) was “does not have dark toxicity to both cell lines”. The “fluorescence intensity in HEK-mFAP cells compared to HEK-Vector cells” value ([2]; flow cytometry, 1 h incubation) was “about 8 fold”, the “in vivo fluorescence in HT29 tumor” value ([3]; 25 nmol intra-tumor injection, left flank) was “strong fluorescence signal was observed immediately and it lasted for 24 h” and the “Pyro fluorescence in HT29 tumor frozen section (confocal)” value ([3]; after in vivo imaging) was “bright Pyro’s fluorescence signals within both cancer cells and fibroblasts”. For the same molecule, the “time to complete cleavage by mFAP” value (murine FAP (mFAP); HPLC-MS every 30 min, PPB:FAP about 50:1, TRIS buffer pH 7.37, 37°C) was 4 h, the “fluorescence increase on complete cleavage by mFAP” value (murine FAP (mFAP); TRIS buffer pH 7.37, 37°C, complete fluorescence restoration) was 200 fold and the “accumulation at the tumor site” value (tumor site) was “no selective accumulation”. The “cytotoxicity toward HEK-mFAP cells in the absence of light” value (HEK-mFAP cells; 8 μM, 24 h, MTT) was “non-cytotoxic in the absence of light”, the “cell viability of HEK-mFAP cells with light” value (HEK-mFAP cells; 8 μM, 24 h incubation, 670 nm laser, 130 mW cm^−2, 2 J cm^−2, MTT) was 55% and the “photocytotoxicity toward HEK-mFAP cells in the presence of light” value (HEK-mFAP cells) was “significant photocytotoxicity”. The “FAP-PPB cleaved in media after incubation with HEK-mFAP cells” value (HEK-mFAP cells (FAP+) [4]; 6.25 μM, 24 h incubation, HPLC-MS, data not shown) was “approximately 70%”, the “cleavage in culture media of HEK-mFAP cells (HPLC-MS)” value (HEK-mFAP cells (FAP+) [4]) was “two peaks corresponding to fragments Pyro-TSGP and NQEQK-BHQ3 were identified” and the “time to activation of FAP-PPB in tumor” value (HEK-mFAP tumor; 25 nmol intra-tumor injection, in vivo fluorescence imaging) was ≤ 5 min. The “Pyro fluorescence in HEK-mFAP tumor frozen sections (confocal)” value (HEK-mFAP tumor; [7]) was “strong Pyro’s fluorescence signal”, the “intracellular fluorescence in HEK-mFAP cells (confocal)” value (HEK-mFAP cells (FAP+) [5]) was “bright intracellular fluorescence signal” and the “cytotoxicity toward HEK-Vector cells in the absence of light” value (HEK-Vector cells; 8 μM, 24 h, MTT) was “non-cytotoxic in the absence of light”. The “photocytotoxicity toward HEK-Vector cells in the presence of light” value (HEK-Vector cells) was “not in the HEK-Vector cells”, the “Pyro fluorescence in HEK-Vector tumor frozen sections (confocal)” value (HEK-Vector tumor; [7]) was “very weak signal” and the “fluorescence signal in HEK-Vector tumor relative to HEK-mFAP tumor” value (HEK-Vector tumor; 24 h post injection, fluorescence intensity per exposure time at tumor site) was “about half”. The “cleavage in HEK-Vector tumor extract (HPLC-MS)” value (HEK-Vector tumor; [8]) was “no cleavage was observed”, the “specificity constant (kcat/Km)” value (mFAP) was 1.75e+06 M⁻¹ min⁻¹ and the “intracellular fluorescence in HEK-Vector cells (confocal)” value (HEK-Vector cells (FAP−)) was “minimal fluorescence signal”.

In the case of Pyro-TSGPNQEQK [FAP-PP], the “photocytotoxicity toward HEK-Vector cells in the presence of light” value (HEK-Vector cells) is reported as “could kill both cell lines” and the “Stern-Volmer quenching constant (KSV)” value [6] is reported as 5.3 × 10^4 mol^−1dm^3.

For Pyro-TSGpnQEQK(BHQ3) [2D-FAP-PPB], the “photocytotoxicity toward HEK-mFAP cells in the presence of light” value (HEK-mFAP cells) was “essentially non-cytotoxic”, the “cleavage in culture media of HEK-mFAP cells (HPLC-MS)” value (HEK-mFAP cells (FAP+) [4]) was “no cleavage was observed” and the “cleavage in HEK-mFAP tumor extract (HPLC-MS)” value (HEK-mFAP tumor; [8]) was “little non-specific cleavages”. For the same molecule, the “intracellular fluorescence in HEK-mFAP cells (confocal)” value (HEK-mFAP cells (FAP+) [5]) was “no significant fluorescence”, the “photocytotoxicity toward HEK-Vector cells in the presence of light” value (HEK-Vector cells) was “essentially non-cytotoxic” and the “intracellular fluorescence in HEK-Vector cells (confocal)” value (HEK-Vector cells (FAP−)) was “no significant fluorescence”.
